# Test results taken from ChEMBL document CHEMBL3792293, “A synthetic 2,3-diarylindole induces cell death via apoptosis and autophagy in A549 lung cancer cells” (Bioorg Med Chem Lett, 2016).
# The source made the active and inactive calls. No cut-off for these calls is given here.
# Legend:
# [1] = system: A549; assay: Cytotoxicity against human A549 cells assessed as reduction in cell viability after 72 hrs by MTT assay; assay type: functional, cell-based
# Summary of the method: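 MTT viability screen in A549 cells with 72 h compound exposure; value reported as IC50.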
# [2] = system: A549; assay: Induction of morphological changes in human A549 cells assessed as appearance of rounded cell at 10 to 100 uM after 24 hrs; assay type: functional, cell-based
# Summary of the method: (§1)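 A549 cells treated 24 h at 10, 50 or 100 μM, then photographed to assess rounding and vacuole appearance.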
# [3] = system: A549; assay: Induction of morphological changes in human A549 cells assessed as increase in vacuole appearance at 10 to 100 uM after 24 hrs; assay type: functional, cell-based; summary of the method: as §1
# [4] = system: A549; assay: Induction of apoptosis in human A549 cells assessed as viable cells at 10 uM after 24 hrs by Annexin V/7-AAD staining based flow cytometry (reference value: 89.95%); assay type: functional; settings: A549, 24 h, read-out: Activity
# [5] = system: A549; assay: Induction of cell morphological changes in human A549 cells at 10 to 100 uM after 3 hrs; assay type: functional, cell-based
# [6] = system: A549; assay: Induction of apoptosis in human A549 cells assessed as viable cells at 50 uM after 24 hrs by Annexin V/7-AAD staining based flow cytometry (reference value: 89.95%); assay type: functional; settings: A549, 24 h, read-out: Activity
# [7] = system: A549; assay: Induction of apoptosis in human A549 cells assessed as viable cells at 100 uM after 24 hrs by Annexin V/7-AAD staining based flow cytometry (reference value: 89.95%); assay type: functional; settings: A549, 24 h, read-out: Activity
# [8] = system: A549; assay: Induction of apoptosis in human A549 cells assessed as early apoptotic cells at 10 uM after 24 hrs by Annexin V/7-AAD staining based flow cytometry (reference value: 8.55%); assay type: functional
# [9] = system: A549; assay: Induction of apoptosis in human A549 cells assessed as early apoptotic cells at 50 uM after 24 hrs by Annexin V/7-AAD staining based flow cytometry (reference value: 8.55%); assay type: functional
# [10] = system: A549; assay: Induction of apoptosis in human A549 cells assessed as early apoptotic cells at 100 uM after 24 hrs by Annexin V/7-AAD staining based flow cytometry (reference value: 8.55%); assay type: functional
# [11] = system: A549; assay: Induction of apoptosis in human A549 cells assessed as late apoptotic cells at 10 uM after 24 hrs by Annexin V/7-AAD staining based flow cytometry (reference value: 1.5%); assay type: functional
# [12] = system: A549; assay: Induction of apoptosis in human A549 cells assessed as late apoptotic cells at 50 uM after 24 hrs by Annexin V/7-AAD staining based flow cytometry (reference value: 1.5%); assay type: functional
# [13] = system: A549; assay: Induction of apoptosis in human A549 cells assessed as late apoptotic cells at 100 uM after 24 hrs by Annexin V/7-AAD staining based flow cytometry (reference value: 1.5%); assay type: functional
# [14] = system: A549; assay: Induction of apoptosis in human A549 cells assessed as dead cells at 10 uM after 24 hrs by Annexin V/7-AAD staining based flow cytometry relative to control; assay type: functional
# Summary of the method: (§2)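 A549 cells exposed for 24 h at 10, 50 or 100 μM, then stained with Annexin-V and 7AAD (Annexin-V and Dead Cell assay kit). Dead and apoptotic populations were counted by flow cytometry on a Muse Cell Analyzer and compared with untreated control. Values are averages of three independent experiments with SD.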
# [15] = system: A549; assay: Induction of apoptosis in human A549 cells assessed as dead cells at 50 uM after 24 hrs by Annexin V/7-AAD staining based flow cytometry relative to control; assay type: functional; summary of the method: as §2
# [16] = system: A549; assay: Induction of apoptosis in human A549 cells assessed as dead cells at 100 uM after 24 hrs by Annexin V/7-AAD staining based flow cytometry relative to control; assay type: functional; summary of the method: as §2
# [17] = system: A549; assay: Induction of autophagy in human A549 cells after 6 to 24 hrs by MDC-staining based fluorescence imaging analysis; assay type: functional, cell-based
# Summary of the method: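 Autophagic vacuoles stained with monodansylcadaverine (MDC). Imaging was done after 24 h at 10, 50 or 100 μM. Relative fluorescence (Ex/Em 335/512 nm) was measured after 6 h at 6.2–100 μM.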
# [18] = system: A549; assay: Induction of apoptosis in human A549 cells assessed as increase in PARP cleavage after 24 hrs by Western blot analysis; assay type: functional, cell-based
# Summary of the method: (§3)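 A549 cells exposed 24 h to 10, 50 or 100 μM, then harvested and analysed by Western blot for cleaved PARP and for LC3-II conversion.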
# [19] = system: A549; assay: Induction of autophagy in human A549 cells assessed as increase in LC3-2 level at 10 to 100 uM after 24 hrs by Western blot analysis; assay type: functional, cell-based; summary of the method: as §3
# [20] = system: A549; assay: Induction of autophagy in human A549 cells at 10 to 100 uM after 24 hrs by MDC-staining based fluorescence imaging analysis in presence of autophagy inhibitor bafilomycin A1; assay type: functional, cell-based
# Summary of the method: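 A549 cells co-treated 24 h with 10, 50 or 100 μM plus or minus 10 nM bafilomycin A1. Autophagy was quantified by MDC staining fluorescence. Values are means of three independent experiments with SD.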
# [21] = system: A549; assay: Induction of apoptosis in human A549 cells assessed as increase in apoptotic cells at 10 to 100 uM after 24 hrs by Annexin V/7-AAD staining based flow cytometry in presence of autophagy inhibitor bafilomycin A1; assay type: functional, cell-based
# Summary of the method: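 A549 cells treated 24 h at 10, 50 or 100 μM with or without 10 nM bafilomycin A1. Apoptosis was read by Annexin-V/7AAD on a Muse Cell Analyzer. Values are means of three independent experiments with SD, and significance was tested against control and between ± Baf.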
# [22] = Homo sapiens, A549, 72 h, read-out: IC50
compound,measurement,setting,value
CC(=O)Nc1ccc(-c2c(-c3ccccc3)[nH]c3ccccc23)cc1,IC50,[1]; a549,ND(Insoluble)
COc1ccc(-c2c(-c3ccccc3)[nH]c3ccccc23)cc1,IC50,[1]; [22],30 µM
c1ccc(-c2[nH]c3ccccc3c2-c2ccccc2)cc1,IC50,[1]; [22],58.7 µM
O=[N+]([O-])c1ccc(-c2[nH]c3ccccc3c2-c2ccccc2)cc1,IC50,[1]; [22],24.8 µM
N#Cc1ccc(-c2c(-c3ccccc3)[nH]c3ccccc23)cc1,IC50,[1]; [22],18.3 µM
O=[N+]([O-])c1ccc(-c2c(-c3ccccc3)[nH]c3ccccc23)cc1,IC50,[1]; [22],38.4 µM
COc1ccc(-c2[nH]c3ccccc3c2-c2ccccc2)cc1,IC50,[1]; [22],288 µM
Nc1ccc(-c2[nH]c3ccccc3c2-c2ccccc2)cc1,IC50,[1]; [22],54.7 µM
COC(=O)c1ccc(-c2[nH]c3ccccc3c2-c2ccccc2)cc1,IC50,[1]; a549,ND(Insoluble)
CC(=O)Nc1ccc(-c2[nH]c3ccccc3c2-c2ccccc2)cc1,IC50,[1]; a549,ND(Insoluble)
Nc1ccc(-c2c(-c3ccccc3)[nH]c3ccccc23)cc1,IC50,[1]; [22],83.4 µM
N#Cc1ccc(-c2[nH]c3ccccc3c2-c2ccccc2)cc1,IC50,[1]; [22],15 µM
COC(=O)c1ccc(-c2c(-c3ccccc3)[nH]c3ccccc23)cc1,IC50,[1]; [22],5.17 µM
same,Activity,[2],Active
same,Activity,[3],Active
same,viability at 10 µM,[4],82.8%
same,Activity,[5],Active
same,viability at 50 µM,[6],74.5%
same,viability at 100 µM,[7],50.5%
same,Activity,[8],14%
same,Activity,[9],17.45%
same,Activity,[10],9.7%
same,Activity,[11],2.8%
same,Activity,[12],7.75%
same,Activity,[13],39.7%
same,Activity,[14],0.4%
same,Activity,[15],0.25%
same,Activity,[16],0.15%
same,Activity,[17],Dose-dependent effect
same,Activity,[18],Dose-dependent effect
same,Activity,[19],Active
same,Activity,[20],inactive
same,Activity,[21],inactive
